Activity calls are given as the source filed them. No cut-off for these calls is given here.
What was measured:
[1] = biological target: D(2) dopamine receptor (Homo sapiens) (UniProt P14416); assay: Inhibition of dopamine D2 receptor at 1 uM by radioligand displacement assay
Summary of the method: (§1)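 Single-concentration screen at 1 µM. Percent inhibition was measured by competitive displacement of each target's radioligand.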

[2] = biological target: T1, 5-hydroxytryptamine receptor 6 (Homo sapiens, UniProt P50406); assay: Displacement of [3H]-LSD from cloned human 5HT6 receptor expressed in HEK293 cells; type: cell-based
T1 sequence (P50406 whole entry): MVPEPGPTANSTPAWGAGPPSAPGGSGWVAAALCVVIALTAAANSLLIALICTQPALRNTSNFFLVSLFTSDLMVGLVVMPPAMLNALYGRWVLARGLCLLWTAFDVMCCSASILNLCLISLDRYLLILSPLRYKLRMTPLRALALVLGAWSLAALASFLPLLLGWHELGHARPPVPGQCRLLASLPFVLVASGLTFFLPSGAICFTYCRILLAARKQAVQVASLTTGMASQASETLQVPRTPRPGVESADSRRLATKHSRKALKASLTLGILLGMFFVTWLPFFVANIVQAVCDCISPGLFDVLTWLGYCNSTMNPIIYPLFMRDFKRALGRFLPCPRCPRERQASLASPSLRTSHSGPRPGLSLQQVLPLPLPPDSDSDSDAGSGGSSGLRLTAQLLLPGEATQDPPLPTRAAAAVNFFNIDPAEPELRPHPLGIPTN
Summary of the method: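 Human recombinant 5-HT6 receptor expressed in HEK293 cells. Radioligand [3H]-LSD (60–80 Ci/mmol) at 1.5 nM final. Methiothepin mesylate defined non-specific binding and served as reference. Ki values are the average of duplicate determinations, run under a contract lab's standard protocol.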

[3] = biological target: Sodium-dependent serotonin transporter (Homo sapiens) (UniProt P31645); assay: Inhibition of SERT at 1 uM by radioligand displacement assay; summary of the method: as §1
Chain of Sodium-dependent serotonin transporter (Homo sapiens) (P31645 whole entry, looked up): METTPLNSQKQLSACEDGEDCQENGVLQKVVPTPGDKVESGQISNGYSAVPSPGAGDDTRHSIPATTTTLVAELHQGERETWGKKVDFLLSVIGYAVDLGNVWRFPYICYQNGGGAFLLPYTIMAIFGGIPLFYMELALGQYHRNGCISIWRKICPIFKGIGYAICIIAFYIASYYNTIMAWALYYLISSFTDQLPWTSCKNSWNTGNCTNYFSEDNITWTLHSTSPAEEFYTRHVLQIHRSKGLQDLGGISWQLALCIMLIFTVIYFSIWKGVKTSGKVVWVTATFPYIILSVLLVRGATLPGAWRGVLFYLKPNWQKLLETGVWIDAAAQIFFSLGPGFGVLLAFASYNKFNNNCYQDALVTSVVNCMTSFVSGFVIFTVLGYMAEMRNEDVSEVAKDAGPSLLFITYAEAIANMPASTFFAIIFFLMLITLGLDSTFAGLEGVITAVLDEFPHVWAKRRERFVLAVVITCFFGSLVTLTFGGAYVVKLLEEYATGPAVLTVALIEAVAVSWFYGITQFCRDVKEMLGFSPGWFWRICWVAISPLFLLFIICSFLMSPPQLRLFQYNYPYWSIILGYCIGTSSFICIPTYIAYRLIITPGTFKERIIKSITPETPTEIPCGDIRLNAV

hERG (KCNH2) = hERG (KCNH2) (Homo sapiens, UniProt Q12809); assay: Inhibition of human ERG at 1 uM by radioligand displacement assay; summary of the method: as §1
[4] = biological target: D(3) dopamine receptor (Homo sapiens) (UniProt P35462); assay: Inhibition of dopamine D3 receptor at 1 uM by radioligand displacement assay; summary of the method: as §1
Chain of D(3) dopamine receptor (Homo sapiens) (P35462 whole entry): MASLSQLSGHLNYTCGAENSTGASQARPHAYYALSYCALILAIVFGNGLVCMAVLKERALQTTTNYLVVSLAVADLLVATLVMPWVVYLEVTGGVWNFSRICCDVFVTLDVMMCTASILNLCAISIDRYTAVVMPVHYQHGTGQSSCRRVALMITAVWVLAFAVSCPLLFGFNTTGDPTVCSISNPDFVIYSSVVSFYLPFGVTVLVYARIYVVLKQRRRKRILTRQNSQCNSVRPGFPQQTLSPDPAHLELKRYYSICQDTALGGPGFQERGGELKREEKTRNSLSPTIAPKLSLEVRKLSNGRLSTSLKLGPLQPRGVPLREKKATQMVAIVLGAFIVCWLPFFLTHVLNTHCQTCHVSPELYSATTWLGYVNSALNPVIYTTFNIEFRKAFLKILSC

[5] = biological target: T2, 5-hydroxytryptamine receptor 3A (Homo sapiens) (UniProt P46098); assay: Inhibition of 5HT3 receptor at 1 uM by radioligand displacement assay; summary of the method: as §1
T2 sequence (whole entry): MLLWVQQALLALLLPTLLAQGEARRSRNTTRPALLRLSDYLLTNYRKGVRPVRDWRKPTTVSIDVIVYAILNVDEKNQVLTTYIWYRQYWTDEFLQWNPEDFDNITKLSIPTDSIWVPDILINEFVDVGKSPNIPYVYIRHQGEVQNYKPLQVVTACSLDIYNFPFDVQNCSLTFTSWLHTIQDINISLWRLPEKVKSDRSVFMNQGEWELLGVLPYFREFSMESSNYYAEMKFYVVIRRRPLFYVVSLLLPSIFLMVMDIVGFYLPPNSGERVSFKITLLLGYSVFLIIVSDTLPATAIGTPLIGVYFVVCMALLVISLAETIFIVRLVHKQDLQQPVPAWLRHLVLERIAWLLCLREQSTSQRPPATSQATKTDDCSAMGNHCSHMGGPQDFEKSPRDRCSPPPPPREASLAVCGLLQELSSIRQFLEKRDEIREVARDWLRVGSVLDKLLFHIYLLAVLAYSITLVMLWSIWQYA

[6] = biological target: Histamine H1 receptor (Homo sapiens) (UniProt P35367); assay: Inhibition of histamine H1 receptor at 1 uM by radioligand displacement assay; summary of the method: as §1
Chain of Histamine H1 receptor (Homo sapiens) (P35367 whole entry): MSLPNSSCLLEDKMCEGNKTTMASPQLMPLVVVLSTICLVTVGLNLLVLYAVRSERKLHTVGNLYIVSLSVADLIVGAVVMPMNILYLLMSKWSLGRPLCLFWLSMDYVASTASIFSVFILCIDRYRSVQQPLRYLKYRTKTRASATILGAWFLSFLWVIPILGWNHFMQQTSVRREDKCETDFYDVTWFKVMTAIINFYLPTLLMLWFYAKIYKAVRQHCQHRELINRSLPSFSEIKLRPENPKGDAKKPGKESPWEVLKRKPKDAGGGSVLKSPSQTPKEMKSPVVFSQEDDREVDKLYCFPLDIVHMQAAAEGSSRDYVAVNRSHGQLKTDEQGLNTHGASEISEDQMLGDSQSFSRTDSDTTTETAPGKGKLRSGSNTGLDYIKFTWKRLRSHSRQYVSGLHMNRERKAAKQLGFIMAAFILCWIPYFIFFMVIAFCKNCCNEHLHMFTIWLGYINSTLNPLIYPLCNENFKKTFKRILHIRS

[7] = biological target: 5-hydroxytryptamine receptor 2A (Homo sapiens) (UniProt P28223); assay: Inhibition of 5HT2A receptor at 1 uM by radioligand displacement assay; summary of the method: as §1
Chain of 5-hydroxytryptamine receptor 2A (Homo sapiens) (P28223 whole entry): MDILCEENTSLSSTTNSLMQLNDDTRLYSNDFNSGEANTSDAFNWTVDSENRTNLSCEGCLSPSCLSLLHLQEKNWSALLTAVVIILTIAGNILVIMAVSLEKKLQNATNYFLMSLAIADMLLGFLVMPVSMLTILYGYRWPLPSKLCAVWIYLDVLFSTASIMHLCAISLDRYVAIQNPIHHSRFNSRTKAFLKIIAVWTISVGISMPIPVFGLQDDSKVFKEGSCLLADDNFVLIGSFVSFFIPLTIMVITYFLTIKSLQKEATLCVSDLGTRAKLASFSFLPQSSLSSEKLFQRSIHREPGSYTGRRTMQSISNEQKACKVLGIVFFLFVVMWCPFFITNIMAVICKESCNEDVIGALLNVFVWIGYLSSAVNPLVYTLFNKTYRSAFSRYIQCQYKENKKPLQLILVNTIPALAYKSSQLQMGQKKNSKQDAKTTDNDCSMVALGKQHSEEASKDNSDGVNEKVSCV

[8] = biological target: Sodium-dependent dopamine transporter (Homo sapiens) (UniProt Q01959); assay: Inhibition of DAT at 1 uM by radioligand displacement assay; summary of the method: as §1
Chain of Sodium-dependent dopamine transporter (Homo sapiens) (Q01959 whole entry): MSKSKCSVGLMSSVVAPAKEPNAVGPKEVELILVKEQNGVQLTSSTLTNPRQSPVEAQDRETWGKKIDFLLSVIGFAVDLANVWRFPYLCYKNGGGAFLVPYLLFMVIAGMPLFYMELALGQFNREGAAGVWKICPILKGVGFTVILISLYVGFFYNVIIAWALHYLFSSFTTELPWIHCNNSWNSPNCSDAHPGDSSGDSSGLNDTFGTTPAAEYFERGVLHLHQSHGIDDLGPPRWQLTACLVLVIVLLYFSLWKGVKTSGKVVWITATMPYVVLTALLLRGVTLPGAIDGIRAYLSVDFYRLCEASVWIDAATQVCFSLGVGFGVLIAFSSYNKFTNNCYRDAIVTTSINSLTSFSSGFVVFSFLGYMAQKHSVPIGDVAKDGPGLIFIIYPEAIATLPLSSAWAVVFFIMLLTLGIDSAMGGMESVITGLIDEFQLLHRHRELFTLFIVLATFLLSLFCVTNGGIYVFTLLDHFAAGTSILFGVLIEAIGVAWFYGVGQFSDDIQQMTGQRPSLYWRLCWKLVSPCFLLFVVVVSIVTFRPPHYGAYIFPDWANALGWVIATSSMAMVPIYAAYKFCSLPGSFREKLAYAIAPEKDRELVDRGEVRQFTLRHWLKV

[9] = biological target: Sodium-dependent noradrenaline transporter (Homo sapiens) (UniProt P23975); assay: Inhibition of NET at 1 uM by radioligand displacement assay; summary of the method: as §1
Chain of Sodium-dependent noradrenaline transporter (Homo sapiens) (P23975 whole entry): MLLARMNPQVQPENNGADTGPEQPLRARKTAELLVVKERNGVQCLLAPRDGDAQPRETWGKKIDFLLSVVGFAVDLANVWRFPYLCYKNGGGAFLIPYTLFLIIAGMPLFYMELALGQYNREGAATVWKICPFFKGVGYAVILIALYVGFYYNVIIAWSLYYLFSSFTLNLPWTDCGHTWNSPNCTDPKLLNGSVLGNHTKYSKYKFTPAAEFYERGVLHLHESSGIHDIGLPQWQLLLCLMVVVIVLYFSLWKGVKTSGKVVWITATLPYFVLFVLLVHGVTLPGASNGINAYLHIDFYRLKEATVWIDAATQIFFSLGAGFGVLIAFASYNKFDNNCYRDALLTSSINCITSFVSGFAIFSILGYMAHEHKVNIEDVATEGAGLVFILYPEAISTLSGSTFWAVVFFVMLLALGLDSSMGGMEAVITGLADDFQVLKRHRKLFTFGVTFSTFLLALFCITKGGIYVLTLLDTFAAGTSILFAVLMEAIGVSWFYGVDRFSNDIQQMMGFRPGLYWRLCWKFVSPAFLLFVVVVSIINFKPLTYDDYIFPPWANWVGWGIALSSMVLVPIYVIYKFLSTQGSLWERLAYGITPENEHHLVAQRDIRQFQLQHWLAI

[10] = biological target: T3, Alpha-1B adrenergic receptor (Homo sapiens) (UniProt P35368); assay: Inhibition of adrenergic alpha1B receptor at 1 uM by radioligand displacement assay; summary of the method: as §1
T3 sequence (whole entry): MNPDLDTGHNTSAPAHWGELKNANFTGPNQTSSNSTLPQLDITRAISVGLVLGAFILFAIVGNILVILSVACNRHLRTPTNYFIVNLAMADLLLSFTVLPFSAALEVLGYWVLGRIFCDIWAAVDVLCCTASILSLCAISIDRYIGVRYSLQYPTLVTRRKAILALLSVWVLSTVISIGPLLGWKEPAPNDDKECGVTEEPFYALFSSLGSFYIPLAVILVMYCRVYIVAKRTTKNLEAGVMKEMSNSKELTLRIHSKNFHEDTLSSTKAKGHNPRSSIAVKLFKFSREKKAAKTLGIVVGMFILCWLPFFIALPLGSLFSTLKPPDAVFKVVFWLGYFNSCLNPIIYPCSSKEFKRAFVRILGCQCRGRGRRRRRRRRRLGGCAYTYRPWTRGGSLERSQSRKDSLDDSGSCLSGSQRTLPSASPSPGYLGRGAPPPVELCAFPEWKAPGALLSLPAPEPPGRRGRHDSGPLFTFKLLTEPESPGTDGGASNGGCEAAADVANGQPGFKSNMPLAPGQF

[11] = Ratio of drug level in brain to plasma at steady state in Wistar rat at 10 mg/kg, po after 1 hr; type: ADME, organism-based; parameters: dose 10 mg/kg, route oral; details: read-out: BPR
[12] = Cmax in Wistar rat at 10 mg/kg, po; type: ADME, organism-based; parameters: dose 10 mg/kg, route oral; details: in vivo
Summary of the method: (§2)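 Fasted male Wistar rats were dosed orally at 10 mg/kg in water for injection (10 mL/kg). Parameters come from the plasma concentration-time profile.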

[13] = Apparent volume of distribution in Wistar rat at 5 to 10 mg/kg, iv; type: ADME, organism-based; parameters: dose 5-10 mg/kg, route intravenous; details: in vivo, read-out: Vz
Summary of the method: (§3)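 Fasted male Wistar rats were dosed intravenously in water for injection at 2 mL/kg. Parameters come from the plasma profile.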

[14] = biological target: T1, 5-hydroxytryptamine receptor 6; assay: Antagonist activity at recombinant human 5HT6 receptor expressed in CHO cells assessed as inhibition of 5HT-stimulated cAMP accumulation after 4 hrs by luciferase reporter gene assay relative to control; type: functional, cell-based
[15] = Half life in Wistar rat at 10 mg/kg, po; type: ADME, organism-based; parameters: dose 10 mg/kg, route oral; details: in vivo; summary of the method: as §2
[16] = Half life in Wistar rat at 5 to 10 mg/kg, iv; type: ADME, organism-based; parameters: dose 5-10 mg/kg, route intravenous; details: in vivo; summary of the method: as §3
Cytochrome P450 2D6 = Cytochrome P450 2D6 (Homo sapiens, UniProt P10635); assay: Inhibition of CYP2D6 in human liver microsomes using dextromethorphan as substrate after 10 mins in presence of NADPH; type: ADME, Microsome
Chain of Cytochrome P450 2D6 (P10635 whole entry): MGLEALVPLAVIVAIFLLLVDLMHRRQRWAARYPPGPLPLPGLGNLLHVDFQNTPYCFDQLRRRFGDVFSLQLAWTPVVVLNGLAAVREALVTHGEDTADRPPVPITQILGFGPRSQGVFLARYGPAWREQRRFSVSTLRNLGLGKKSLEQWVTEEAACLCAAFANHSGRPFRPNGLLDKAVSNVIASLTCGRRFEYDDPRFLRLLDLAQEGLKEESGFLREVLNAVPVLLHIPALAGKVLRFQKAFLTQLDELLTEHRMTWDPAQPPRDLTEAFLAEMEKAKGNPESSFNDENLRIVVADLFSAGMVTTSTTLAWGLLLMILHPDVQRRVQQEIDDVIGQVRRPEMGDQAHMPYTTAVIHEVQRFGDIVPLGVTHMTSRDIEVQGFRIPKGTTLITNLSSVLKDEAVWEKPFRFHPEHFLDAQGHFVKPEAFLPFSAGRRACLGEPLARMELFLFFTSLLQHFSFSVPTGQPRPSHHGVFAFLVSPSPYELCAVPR

[17] = Drug metabolism in human liver microsomes at 2.5 uM after 0.5 hrs; type: ADME, Microsome; details: read-out: Drug metabolism
[18] = Drug metabolism in Wistar rat liver microsomes at 2.5 uM after 0.5 hrs; type: ADME, Microsome; details: read-out: Drug metabolism
[19] = AUCt in Wistar rat at 10 mg/kg, po; type: ADME, organism-based; parameters: dose 10 mg/kg, route oral; details: plasma; summary of the method: as §2
[20] = Clearance in Wistar rat at 5 to 10 mg/kg, iv; type: ADME, organism-based; parameters: dose 5-10 mg/kg, route intravenous; details: in vivo; summary of the method: as §3
Rattus norvegicus = assay: Cognitive enhancing effect in Wistar rat assessed as reversal of time delay-induced memory deficit at 10 mg/kg, po after 60 mins by object recognition test; type: functional, organism-based; parameters: dose 10 mg/kg
Summary of the method: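 Object recognition task in rats. Drug or vehicle (PEG 400 50% v/v, 1 mL/kg) was given orally 60 min before testing, at 10 mg/kg. n = 6–9 per group.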

[21] = Oral bioavailability in Wistar rat at 10 mg/kg; type: ADME, organism-based; details: in vivo; summary of the method: as §2
[22] = Tmax in Wistar rat at 10 mg/kg, po; type: ADME, organism-based; parameters: dose 10 mg/kg, route oral; details: in vivo; summary of the method: as §2
[23] = biological target: T1, 5-hydroxytryptamine receptor 6; assay: Antagonist activity at recombinant human 5HT6 receptor expressed in CHO cells assessed as inhibition of 5HT-stimulated cAMP accumulation after 4 hrs by luciferase reporter gene assay; type: functional, cell-based
Summary of the method: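 Functional antagonism measured in a non-radioactive CHO cell-based assay as inhibition of 5-HT-stimulated cAMP accumulation. IC50 was derived from this inhibition, and Kb values were determined in the same cell-based format. IC50 and Kb are each the mean of two experiments.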

Cytochrome P450 3A4 = Cytochrome P450 3A4 (Homo sapiens, UniProt P08684); assay: Inhibition of CYP3A4 in human liver microsomes using midazolam as substrate after 5 mins in presence of NADPH; type: ADME, Microsome

Chain of D(2) dopamine receptor (Homo sapiens) (P14416 whole entry): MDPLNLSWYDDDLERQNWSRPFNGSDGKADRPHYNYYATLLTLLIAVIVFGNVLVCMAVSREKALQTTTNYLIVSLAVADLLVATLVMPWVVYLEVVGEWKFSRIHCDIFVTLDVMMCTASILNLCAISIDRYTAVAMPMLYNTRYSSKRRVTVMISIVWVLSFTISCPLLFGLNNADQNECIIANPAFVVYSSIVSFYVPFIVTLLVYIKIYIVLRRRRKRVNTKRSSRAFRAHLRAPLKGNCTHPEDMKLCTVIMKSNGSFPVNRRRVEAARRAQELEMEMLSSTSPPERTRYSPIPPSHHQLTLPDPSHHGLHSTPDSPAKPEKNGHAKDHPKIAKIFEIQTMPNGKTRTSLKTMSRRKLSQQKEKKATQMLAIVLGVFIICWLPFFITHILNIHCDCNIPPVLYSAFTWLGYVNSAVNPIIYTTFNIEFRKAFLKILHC

Row | Structure (SMILES) | inhibition [1] [%] | Ki [2] [nM] | inhibition [3] [%] | inhibition at 1 µM (hERG (KCNH2)) [%] | inhibition [4] [%] | inhibition [5] [%] | inhibition [6] [%] | inhibition [7] [%] | inhibition [8] [%] | inhibition [9] [%] | inhibition [10] [%] | Cmax [12] [ng/mL] | Vd [13] [L/kg] | Imax [14] [%] | half-life [16] [h] | IC50 (Cytochrome P450 2D6) [nM] | metabolised at 0.5 h, 2.5 µM [17] [%] | metabolised at 0.5 h, 2.5 µM [18] [%] | AUC(0-t) [19] [ng·h/mL] | clearance [20] [mL/min/kg] | also measured
1 | O=S(=O)(c1ccccc1Br)n1ccc2c(CN3CCNCC3)cccc21 | 12.8 | 2.82 | 8.47 | 24.5 | 8.31 | 18 | 9.82 | 18.7 | 5.23 | 6.28 | 1.13 |  |  |  |  |  |  |  |  |  | 
2 | CN1CCN(Cc2cccc3c2c(Cl)cn3S(=O)(=O)c2cccc(Cl)c2)CC1 | 12.9 |  | 1.51 | 20.2 | 28.5 | 19.9 | 9.33 | 17.7 | 20.4 | 13.5 | 0.78 |  |  |  |  |  |  |  |  |  | 
3 | CN1CCN(Cc2cccc3c2ccn3S(=O)(=O)c2ccccc2Br)CC1 | 11.1 |  | 4.62 | 15.8 | 27.8 | 18.8 | 9.48 | 24 | 3.66 | 10.8 | 2.26 | 60 | 32.6 | 100 | 1.76 | 19500 | 90 | 100 | 217 | 220 | Kp at 1 h [11]: 20.3; half-life [15]: 3.17 h; Activity (Rattus norvegicus): Active; bioavailability [21]: 29%; Tmax [22]: 1.83 h; IC50 [23]: 135 nM; Kb [23]: 0.59 nM
4 | CN1CCN(Cc2cccc3c2ccn3S(=O)(=O)c2ccccc2)CC1 | 7.26 | 3.24 | 2.85 | 21.1 | 22.6 | 6.73 | 10.1 | 10.9 | 3.92 | 10.2 | 0.99 | 7.6 | 19.4 | 99 | 1.53 | 16800 | 47 | 100 | 23 | 152 | IC50 (Cytochrome P450 3A4): 30500 nM; bioavailability [21]: 2%; Tmax [22]: 1.08 h; IC50 [23]: 234 nM; Kb [23]: 1.02 nM
5 | CN1CCN(Cc2cccc3c2c(Br)cn3S(=O)(=O)c2ccccc2)CC1 | 5.01 |  | 5.27 | 23 | 35.7 | 8.93 | 2.38 | 19.3 | 3.53 | 6.78 | 2.17 |  |  |  |  |  |  |  |  |  | 

From ChEMBL document CHEMBL2203006, “Design, synthesis and pharmacological evaluation of 4-(piperazin-1-yl methyl)-N₁-arylsulfonyl indole derivatives as 5-HT₆ receptor ligands” (Bioorg Med Chem Lett, 2012)
